Reference: ChEMBL document CHEMBL3085677, “Novel coumarin-3-carboxamides bearing N-benzylpiperidine moiety as potent acetylcholinesterase inhibitors” (Eur J Med Chem, 2013)
The source made the active and inactive calls. The calls are words filed in the database; no cut-off is given here.

Columns and labels:
Cholinesterase = Cholinesterase (Equus caballus, UniProt P81908); assay: Inhibition of equine serum BChE using butyrylthiocholine iodide as substrate preincubated for 15 mins prior to substrate addition by Ellman's method
In short: (§1)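 Ellman-type assay at 25 °C with eel AChE (Type V-S) or equine serum BuChE, added as a 2.5 unit/mL enzyme solution. Medium was 0.1 M phosphate buffer pH 8.0 with DTNB added from a 0.01 M solution. Inhibitor was preincubated 15 min before acetylthiocholine or butyrylthiocholine iodide. ΔA412 was read over 6 min, corrected against a non-enzymatic blank. Five concentrations in triplicate gave 20–80% inhibition. IC50 came graphically from log-concentration curves, mean of three experiments; SI = IC50 BuChE/IC50 AChE.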

[1] = Selectivity index, ratio of IC50 for equine serum BChE to IC50 for electric eel AChE; in short: as §1
Acetylcholinesterase = Acetylcholinesterase (Electrophorus electricus, UniProt O42275); assay: Inhibition of electric eel AChE using acetylcholine as substrate preincubated for 15 mins prior to substrate addition by Ellman's method
PC-12 = assay: Protection against H2O2-induced cell death in rat PC12 cells pretreated at 1 to 100 uM for 3 hrs before H2O2 challenge using DAPI staining method; format: functional, cell-based
In short: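 Rat PC12 cells grown in RPMI 1640 with 10% FCS and penicillin/streptomycin, plated at 10^4 cells/well. Held 2 days serum-free, then given NGF 50 ng/ml for 5 days until neurites formed. Pretreated 3 h at three compound levels before H2O2 challenge. Apoptosis judged by DAPI added to live cells for 20 min. Viability read by MTT after 24 h.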

[2] = Cytotoxicity against rat PC12 cells at 1 to 100 uM after 24 hrs by MTT assay; format: cell-based; conditions: pc-12, 24 h
[3] = molecular target: Acetylcholinesterase (Electrophorus electricus) (UniProt O42275); assay: Ratio of donepezil IC50 to compound IC50 for electric eel AChE using acetylcholine as substrate preincubated for 15 mins prior to substrate addition by Ellman's method
[4] = molecular target: Acetylcholinesterase (Electrophorus electricus) (UniProt O42275); assay: Mixed-type inhibition of electric eel AChE using acetylcholine as substrate by Lineweaver-Burk plot method
In short: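 Kinetics used eel AChE with inhibitor fixed at 0.357, 3.57 or 11.9 nM. Initial velocities were measured across several acetylthiocholine concentrations. Reciprocal velocity (1/v) was plotted against 1/[ATCh] (double-reciprocal plot).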

Cholinesterase, sequence (P81908 whole entry): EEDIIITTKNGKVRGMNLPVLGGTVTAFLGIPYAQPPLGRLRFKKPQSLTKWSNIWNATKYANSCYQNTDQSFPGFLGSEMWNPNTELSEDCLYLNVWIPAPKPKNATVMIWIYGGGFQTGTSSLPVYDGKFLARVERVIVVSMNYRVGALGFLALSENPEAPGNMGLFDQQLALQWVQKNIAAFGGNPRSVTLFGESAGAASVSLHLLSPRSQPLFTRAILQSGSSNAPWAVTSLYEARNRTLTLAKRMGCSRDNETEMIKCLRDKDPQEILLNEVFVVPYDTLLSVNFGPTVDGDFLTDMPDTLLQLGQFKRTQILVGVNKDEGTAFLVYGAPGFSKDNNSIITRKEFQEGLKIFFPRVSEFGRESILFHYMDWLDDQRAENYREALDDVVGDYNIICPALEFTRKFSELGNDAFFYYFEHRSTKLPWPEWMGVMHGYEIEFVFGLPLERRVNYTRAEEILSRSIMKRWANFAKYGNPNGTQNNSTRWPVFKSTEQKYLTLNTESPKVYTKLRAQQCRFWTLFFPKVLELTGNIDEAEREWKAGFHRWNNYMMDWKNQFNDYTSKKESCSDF
Acetylcholinesterase, sequence (O42275 whole entry): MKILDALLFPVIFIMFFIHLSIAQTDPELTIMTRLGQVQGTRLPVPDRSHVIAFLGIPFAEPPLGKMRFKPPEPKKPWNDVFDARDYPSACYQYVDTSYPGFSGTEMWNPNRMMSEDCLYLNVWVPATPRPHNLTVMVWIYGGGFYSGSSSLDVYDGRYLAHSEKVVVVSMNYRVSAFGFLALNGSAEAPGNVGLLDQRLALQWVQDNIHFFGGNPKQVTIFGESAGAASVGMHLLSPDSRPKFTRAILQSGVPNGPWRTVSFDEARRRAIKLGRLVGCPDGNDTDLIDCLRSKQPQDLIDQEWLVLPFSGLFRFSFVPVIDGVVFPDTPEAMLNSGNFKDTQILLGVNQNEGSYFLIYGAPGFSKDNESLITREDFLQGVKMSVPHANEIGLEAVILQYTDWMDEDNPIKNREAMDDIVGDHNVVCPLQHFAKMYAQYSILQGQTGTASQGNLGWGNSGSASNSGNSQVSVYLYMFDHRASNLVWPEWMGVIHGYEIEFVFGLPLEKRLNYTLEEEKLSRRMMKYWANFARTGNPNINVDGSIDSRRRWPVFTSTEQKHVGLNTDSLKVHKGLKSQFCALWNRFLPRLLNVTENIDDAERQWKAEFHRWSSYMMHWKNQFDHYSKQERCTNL
Acetylcholinesterase (Electrophorus electricus), sequence (O42275 24-633 limits assumed): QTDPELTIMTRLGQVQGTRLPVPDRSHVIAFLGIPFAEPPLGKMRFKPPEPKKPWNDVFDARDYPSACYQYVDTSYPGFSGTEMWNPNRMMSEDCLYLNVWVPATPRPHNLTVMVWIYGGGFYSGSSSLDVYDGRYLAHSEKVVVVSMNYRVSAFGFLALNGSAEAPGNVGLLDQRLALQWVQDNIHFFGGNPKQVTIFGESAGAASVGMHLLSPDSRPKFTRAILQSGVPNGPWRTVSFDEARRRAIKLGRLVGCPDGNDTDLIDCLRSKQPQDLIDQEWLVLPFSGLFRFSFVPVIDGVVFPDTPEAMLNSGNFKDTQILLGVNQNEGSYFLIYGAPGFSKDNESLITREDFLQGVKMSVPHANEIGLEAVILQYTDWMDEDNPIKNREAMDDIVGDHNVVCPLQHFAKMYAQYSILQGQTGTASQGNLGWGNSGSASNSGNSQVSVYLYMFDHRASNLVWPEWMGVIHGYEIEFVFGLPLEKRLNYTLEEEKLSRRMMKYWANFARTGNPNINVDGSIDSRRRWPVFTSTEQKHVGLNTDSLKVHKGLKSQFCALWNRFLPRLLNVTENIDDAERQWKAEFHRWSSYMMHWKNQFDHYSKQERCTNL

| SMILES | IC50 (Cholinesterase) [nM] | Ratio IC50 [1] | IC50 (Acetylcholinesterase) [nM] | Activity (PC-12) | Activity [2] | Ratio IC50 [3] | inhibition [4] |
| --- | --- | --- | --- | --- | --- | --- | --- |
| O=C(NCCC1CCN(Cc2ccccc2)CC1)c1cc2ccc(O)cc2oc1=O | 46000 | 321 | 143 |  |  |  |  |
| O=C(NCCC1CCN(Cc2ccccc2)CC1)c1cc2cc(Br)ccc2oc1=O | 420 | 210 | 2 | Active | Non-toxic |  |  |
| COc1ccc2cc(C(=O)NCCC3CCN(Cc4ccccc4)CC3)c(=O)oc2c1 | 357 | 71 | 5 | Active | Non-toxic |  |  |
| O=C(NC1CCN(Cc2ccccc2)CC1)c1cc2ccccc2oc1=O | 17000 | 14 | 1200 |  |  |  |  |
| O=C(NCCC1CCN(Cc2ccccc2)CC1)c1cc2ccccc2oc1=O | 371 | 14 | 26 |  |  |  |  |
| O=C(NC1CCN(Cc2ccccc2)CC1)c1cc2cc(Br)ccc2oc1=O | 42000 | 1400 | 30 |  |  |  |  |
| COc1ccc2cc(C(=O)NC3CCN(Cc4ccccc4)CC3)c(=O)oc2c1 | 27000 | 147 | 183 |  |  |  |  |
| O=C(NCCC1CCN(Cc2ccccc2)CC1)c1cc2cc(O)ccc2oc1=O | 15600 | 222 | 70 |  |  |  |  |
| O=C(NC1CCN(Cc2ccccc2)CC1)c1cc2cc([N+](=O)[O-])ccc2oc1=O | 22000 | 51 | 430 |  |  |  |  |
| O=C(NCCC1CCN(Cc2ccccc2)CC1)c1cc2cc([N+](=O)[O-])ccc2oc1=O | 7900 | 26300 | 0.3 | Active | Non-toxic | 46 | Active |
| COc1cccc2cc(C(=O)NCCC3CCN(Cc4ccccc4)CC3)c(=O)oc12 | 18000 | 9000 | 2 |  |  |  |  |
| O=C(NC1CCN(Cc2ccccc2)CC1)c1cc2ccc(O)cc2oc1=O | 55000 | 32 | 1700 |  |  |  |  |
| COc1cccc2cc(C(=O)NC3CCN(Cc4ccccc4)CC3)c(=O)oc12 | 20000 | 32 | 633 |  |  |  |  |
